What is called inhibition is how much of the control response was suppressed. A word on the MIC: it is the smallest concentration in the dilution series that meets the test's criterion for growth inhibition. Read a low MIC as inhibition by little substance. The term IC50 denotes the concentration that inhibits the measured activity by half. By solubility is commonly meant the dissolved amount per volume that the medium holds.

The target in data set [1] is T1, Quinolone resistance protein NorA (Staphylococcus aureus) (UniProt P0A0J7).
T1 sequence (whole entry): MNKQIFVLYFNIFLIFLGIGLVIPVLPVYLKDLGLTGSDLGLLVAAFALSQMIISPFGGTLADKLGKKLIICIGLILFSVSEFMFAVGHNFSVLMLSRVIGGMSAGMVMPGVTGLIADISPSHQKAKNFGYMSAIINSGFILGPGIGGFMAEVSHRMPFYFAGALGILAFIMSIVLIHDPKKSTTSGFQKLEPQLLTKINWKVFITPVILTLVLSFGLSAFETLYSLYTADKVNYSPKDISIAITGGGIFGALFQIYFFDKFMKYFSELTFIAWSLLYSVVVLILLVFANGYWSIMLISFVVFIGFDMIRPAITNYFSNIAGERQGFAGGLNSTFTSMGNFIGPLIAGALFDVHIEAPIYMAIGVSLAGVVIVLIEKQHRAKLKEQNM
Description: Inhibition of NorA efflux pump in Staphylococcus aureus 1199B assessed as reduction in EtBr efflux at 50 uM incubated for 20 mins measured for 5 mins by real-time fluorometric analysis. In outline: (§1)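 SA-1199B (norA-overexpressing) grown overnight in cation-supplemented Mueller-Hinton broth, diluted 25-fold and grown at 35 °C to OD600 0.7–0.8. Loaded with EtBr 25 µM plus CCCP 100 µM (final), then resuspended in fresh broth. Fluorescence read at ex 485/em 645 nm for 5 min, ± compound. Efflux inhibition in % relative to untreated cells; screened at 50 µM. IC50 from concentration series; triplicate, two technical replicates each.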

Data set [2] deals with Staphylococcus aureus. In words: Antimicrobial activity against Staphylococcus aureus 1199B by microdilution method. The data set is classed as functional. An outline of the steps: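 MIC by broth microdilution following CLSI guidelines against S. aureus SA-1199B, a strain that overexpresses norA. Run on compounds giving at least 80% EtBr efflux inhibition and on selected weaker ones.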
Background: Dilution methods test growth across graded concentrations, often in twofold steps.

The target of data set [3] is T2, Quinolone resistance protein NorA (Staphylococcus aureus, UniProt P0A0J7).
T2 sequence (P0A0J7 whole entry): T1 sequence (whole entry)
Description: Inhibition of NorA efflux pump in Staphylococcus aureus 1199B assessed as reduction in EtBr efflux incubated for 20 mins measured for 5 mins by real-time fluorometric analysis. An outline of the steps:
as §1

Data set [4] relates to Liver microsome. Description: Drug level in human liver microsomes treated with Ethyl 1-Benzyl-2-methyl-5-(3-(piperazin1-yl)propoxy)-(1H)-indole-3-carboxylate at 10 uM preincubated for 5 mins followed by NADPH addition measured after 30 mins by HPLC-MS/MS analysis. The data set is classed as ADME. The following applies: 0.5 h. In outline:
(§2)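 Human liver microsomes at 0.5 mg protein/ml in 100 mM potassium phosphate pH 7.4. Substrate at 10 µM final, pre-incubated 5 min at 37 °C with shaking, then started with 1 mM NADPH. Quenched at 0 and 30 min with cold acetonitrile containing labetalol internal standard. Spun 12000 g, 5 min, 4 °C; supernatant analysed by UHPLC C18 HPLC-MS/MS.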
A general note: Liver microsomes are a subcellular fraction often used to study metabolism.

The nature of data set [5]: Metabolic stability in human liver microsomes assessed as compound remaining after at 10 uM preincubated for 5 mins followed by NADPH addition measured after 30 mins by HPLC-MS/MS analysis. The data set is classed as ADME. The following applies: read-out: Stability. An outline of the steps: as §2
Data set [6] is described as follows: Solubility of the compound in D2O solution at 25 degC by 1H NMR analysis. The data set is classed as physicochemical. In outline: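 1H NMR in D2O at 25 °C with TSP internal standard, following a literature procedure.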

Converted amounts (≈) assume the structure as drawn.

For the compound `CCOC(=O)c1c(C)n(Cc2ccc([N+](=O)[O-])cc2)c2ccc(OCCCN3CCCCC3)cc12`, the inhibition in data set [1] stood at 89.9%. The MIC in data set [2] was over 100 µg/mL. Also, in data set [3], the IC50 turned out to be 6.5 µM.
On to `CCOC(=O)c1c(C)n(Cc2ccccc2)c2ccc(OCC(CF)N3CCCCC3)cc12` (stereo unspecified), for which, in data set [1], the inhibition came out at 38.5%. The MIC in data set [2] is over 100 µg/mL.
On to `CCOC(=O)c1c(C)n(Cc2ccccc2)c2ccc(OCC(O)CN3CCCCC3)cc12` (stereo unspecified), for which the inhibition in data set [1] turned out to be 99.3%. In data set [2], the MIC was over 100 µg/mL. In addition, the IC50 in data set [3] worked out at 5.8 µM.
For `CCOC(=O)c1c(C)n(Cc2ccc(C)cc2)c2ccc(OCCCN3CCCCC3)cc12`, in that order: 58.3%, 25 µg/mL (≈ 55.7 µM) and 6.7 µM.
For `CCOC(=O)c1c(C)n(Cc2cccc([N+](=O)[O-])c2)c2ccc(OCCCN3CCCCC3)cc12`, in that order: 85.1%, over 100 µg/mL and 4.4 µM.
Consider `Cc1c(C(=O)O)c2cc(OCCCN3CCNCC3)ccc2n1Cc1ccccc1`, for which, in data set [4], the Drug metabolism entry is listed as “metabolite_detected”.
Take `CCOC(=O)c1c(C)n(Cc2ccccc2)c2ccc(OCCN(C)C)cc12`: the inhibition in data set [1] turned out to be 98.2%. Further, the MIC in data set [2] was over 100 µg/mL. Further, the IC50 in data set [3] was found to be 22.5 µM.
For `CCOC(=O)c1c(C)n(Cc2cccc(F)c2)c2ccc(OCCCN3CCCCC3)cc12`, in that order: 89.7%, over 100 µg/mL and 6.1 µM.
Consider `CCOC(=O)c1c(C)n(Cc2ccccc2)c2ccc(OCCCNCc3ccccc3)cc12`, for which the inhibition in data set [1] turned out to be 45.4%.
With `CCOC(=O)c1c(C)n(Cc2cccc(C(F)(F)F)c2)c2ccc(OCCCN3CCCCC3)cc12`, the inhibition in data set [1] amounted to 12.9%. The same compound returned an MIC in data set [2] of over 100 µg/mL. In addition, the half-maximal inhibitory concentration (IC50) in data set [3] amounted to 14.2 µM.
As to `CCOC(=O)c1c(C)n(Cc2ccccc2)c2ccc(O)cc12`, in data set [1], the inhibition came to 1%. In addition, the MIC in data set [2] is over 100 µg/mL.
On to `CCOC(=O)c1c(C)n(Cc2cccc(C)c2)c2ccc(OCCCN3CCCCC3)cc12`, for which the inhibition in data set [1] was 70.9%. The compound further returned a minimal inhibitory concentration (MIC) in data set [2] of 50 µg/mL (≈ 111 µM). In addition, the IC50 in data set [3] amounted to 6.1 µM.
For `CCOC(=O)c1c(C)n(Cc2ccccc2F)c2ccc(OCCCN3CCCCC3)cc12`, in that order: 89%, over 100 µg/mL and 4.8 µM.
For `CCOC(=O)c1c(C)n(Cc2ccccc2)c2ccc(OCCN3CCCCC3)cc12`, in that order: 100%, over 100 µg/mL and 11.6 µM.
For `CCOC(=O)c1c(C)n(CCc2ccccc2)c2ccc(OCCCN3CCCCC3)cc12`, in that order: 99.3%, over 100 µg/mL and 13.7 µM.
`CCOC(=O)c1c(C)n(Cc2ccccc2)c2ccc(C(F)(F)F)cc12`: the inhibition in data set [1] came to 36.6%.
Regarding `CCOC(=O)c1c(C)n(Cc2ccccc2)c2ccc(OCCN3CCOCC3)cc12`, in data set [1], the inhibition was determined as 90.9%. Also, the MIC in data set [2] was over 100 µg/mL. Also, the IC50 in data set [3] stood at 16.8 µM.
`CCOC(=O)c1c(C)n(Cc2ccccc2)c2ccc(OCCCN3CCN(C)CC3)cc12`: in data set [1], the inhibition came to 100%. The MIC in data set [2] was over 100 µg/mL. Also, the IC50 in data set [3] was found to be 11.9 µM.
As to `CCOC(=O)c1c(C)[nH]c2ccc(OCCCN3CCNCC3)cc12`, the Drug metabolism entry in data set [4] was “metabolite_detected”.
On to `CCOC(=O)c1c(C)n(Cc2ccccc2)c2ccc([N+](=O)[O-])cc12`, for which the inhibition in data set [1] was 9.1%.
Turning to `CCOC(=O)c1c(C)n(Cc2ccc(F)cc2)c2ccc(OCCCN3CCCCC3)cc12`, the inhibition in data set [1] was determined as 91.1%. This compound had an MIC in data set [2] of over 100 µg/mL. The IC50 in data set [3] came to 8.7 µM.
For `CCOC(=O)c1c(C)n(Cc2ccc(OC)cc2)c2ccc(OCCCN3CCCCC3)cc12`, in that order: 77.7%, over 100 µg/mL and 7.1 µM.
Turning to `CCOC(=O)c1c(C)n(Cc2ccccc2)c2ccc(OCCCN3CCCCCC3)cc12`, the inhibition in data set [1] is 77.4%. Further, the minimum inhibitory concentration (MIC) in data set [2] is over 100 µg/mL.
`CCOC(=O)c1c(C)n(Cc2ccccc2)c2ccc(OCCCN3CCOCC3)cc12`: the inhibition in data set [1] is 98.6%. The MIC in data set [2] is over 100 µg/mL. Also, the IC50 in data set [3] worked out at 10.6 µM.
For `CCOC(=O)c1c(C)n(Cc2ccccc2)c2ccc(OCCc3ccccc3)cc12`, the inhibition in data set [1] amounted to 4.7%. Further, the MIC in data set [2] was over 100 µg/mL.
With `CCOC(=O)c1c(C)n(Cc2ccccc2)c2ccc(OCCCCN)cc12`, the inhibition in data set [1] was 93.7%. Further, inhibition of growth in data set [2] (MIC) required 100 µg/mL (≈ 263 µM). In data set [3], the IC50 came out at 6.7 µM.
As for `CCOC(=O)c1c(C)n(Cc2ccccc2[N+](=O)[O-])c2ccc(OCCCN3CCCCC3)cc12`, the inhibition in data set [1] was 91.8%. This compound also gave an MIC in data set [2] of over 100 µg/mL. The remaining at 0.5 h, 10 µM in data set [5] amounted to 89%. Moreover, the IC50 in data set [3] was 6.3 µM. The same compound gave a solubility in data set [6] of 14 µM (≈ 6.71 µg/mL).
For `CCOC(=O)c1c(C)n(Cc2ccccc2)c2ccc(OC(C)=O)cc12`, in data set [1], the inhibition was determined as 20.4%.
For `CCOC(=O)c1c(C)n(Cc2ccccc2C)c2ccc(OCCCN3CCCCC3)cc12`, the inhibition in data set [1] came to 54%. The same compound displayed an MIC in data set [2] of 25 µg/mL (≈ 55.7 µM). Further, the IC50 in data set [3] turned out to be 4.8 µM.
For `CCOC(=O)c1c(C)n(Cc2ccccc2)c2ccc(OCC(O)CN3CCCCCC3)cc12` (stereo unspecified), in that order: 92.8%, 100 µg/mL (≈ 215 µM) and 6.8 µM.
For `CCOC(=O)c1c(C)n(Cc2cccc(OC)c2)c2ccc(OCCCN3CCCCC3)cc12`, in that order: 77.1%, over 100 µg/mL and 7.3 µM.
As for `CCOC(=O)c1c(C)n(Cc2ccccc2)c2ccc(OCCN3CCN(C)CC3)cc12`, the inhibition in data set [1] amounted to 99.7%. The same compound yielded an MIC in data set [2] of over 100 µg/mL. The half-inhibitory concentration (IC50) in data set [3] was determined as 10.1 µM.
In the case of `Cc1cc2cc(OCCCN3CCCCC3)ccc2n1Cc1ccccc1`, the inhibition in data set [1] was 95.6%. Further, it took 0.63 µg/mL (≈ 1.74 µM) to inhibit growth in data set [2] (MIC). Also, the remaining at 0.5 h, 10 µM in data set [5] was found to be 100%. In addition, the IC50 in data set [3] is 6.6 µM. The solubility in data set [6] stood at 70 µM (≈ 25.4 µg/mL).
With `CCOC(=O)c1c(C)n(Cc2ccccc2)c2ccc(OCC(N)CO)cc12` (stereo unspecified), the inhibition in data set [1] was found to be 100%. The compound further showed an MIC in data set [2] of over 100 µg/mL. For the same compound, in data set [3], the IC50 was determined as 10.4 µM.
For `CCOC(=O)Cc1c(C)n(Cc2ccccc2)c2ccc(OCCCN3CCCCCC3)cc12`, in that order: 98.4%, 100 µg/mL (≈ 216 µM) and 6.1 µM.
On to `CCOC(=O)c1c(C)n(Cc2ccccc2)c2ccc(OCCN)cc12`, for which, in data set [1], the inhibition worked out at 67.7%.
For the compound `CCOC(=O)c1c(C)n(Cc2ccc(C(F)(F)F)cc2)c2ccc(OCCCN3CCCCC3)cc12`, the inhibition in data set [1] is 77.7%. In addition, the MIC in data set [2] was over 100 µg/mL. Moreover, the IC50 in data set [3] is 14.1 µM.
In the case of `CCOC(=O)c1c(C)n(Cc2ccccc2)c2ccc(OCCCCN3CCNCC3)cc12`, in data set [1], the inhibition came to 71.9%. In data set [2], the MIC was over 100 µg/mL.
For `CCOC(=O)c1c(C)n(Cc2ccccc2)c2ccc(OCC(O)CN)cc12` (stereo unspecified), the inhibition in data set [1] amounted to 100%. In data set [2], this compound came in with an MIC of over 100 µg/mL. Also, the IC50 in data set [3] worked out at 17.1 µM.
As to `CCOC(=O)c1c(C)n(Cc2ccccc2)c2ccc(OCCCN3CCC(F)(F)CC3)cc12`, the inhibition in data set [1] was determined as 25.9%.
As for `CCOC(=O)c1c(C)n(Cc2ccccc2)c2ccc(OCC(O)CN3CCOCC3)cc12` (stereo unspecified), in data set [1], the inhibition stood at 99%. The same compound returned an MIC in data set [2] of over 100 µg/mL. Also, the IC50 in data set [3] was determined as 17 µM.
